Test [1] has as its target T1, MOP receptor (Homo sapiens, UniProt P35372). The test can be described thus: Competitive inhibition of 3H-diprenorphine binding at the MOP receptor. The note with it: 3H-diprenorphine 0.3 nM.
Test [2] concerns the target T2, DOP receptor (Homo sapiens, UniProt P41143). The test can be described thus: BRET-based G protein. Format: cell-based.
In test [3] the target is T2, DOP receptor. Kind of test: Competitive inhibition of 3H-diprenorphine binding at the DOP receptor. The note with it: 3H-diprenorphine 0.3 nM.
Test [4] concerns the target T1, MOP receptor. The test can be described thus: BRET-based G protein. Type of test: cell-based.
For test [5], the target named is T3, hKOP receptor (Homo sapiens, UniProt P41145). The test can be described thus: BRET-based arrestin3 recruitment assay, hKOP-RLuc8 with arrestin3-mVenus. Type of test: cell-based. The note with it: Potency for arrestin3 recruitment at hKOP receptor, 5 min after ligand. The method in brief: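 HEK293T cells transfected with polyethylenimine (1:3) using 0.2 µg hKOP receptor with C-terminal RLuc8, 15 µg human arrestin3-mVenus and 4.8 µg empty vector (20 µg total), grown in DMEM/10% FBS. Assayed 48 h post-transfection: cells resuspended in PBS, ~200,000/well, 5 µM coelenterazine H, then ligand 5 min later.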

In test [6] the target is T3, hKOP receptor. Kind of test: BRET-based G protein. Type of test: cell-based. The note with it: relative to EKC.
In test [7] the target is T3, hKOP receptor. Format: binding.

Molecules are shown by their SMILES. Like-named read-outs stand apart in the source and are kept apart here.

As for `O=C(CN1CCCC1C(=O)Nc1nccs1)Nc1cccc(F)c1` (centres unmarked) [MCKK-17R, 1-(2-(3-fluorophenylamino)-2-oxoethyl)-N-(thiazol-2-yl)pyrrolidine-2-carboxamide], the Ki came out at 510 µM at MOP receptor [1] (Ki MOP, means ± S.E.M. (n=3)) and 290 µM at DOP receptor [3] (Ki DOP, means ± S.E.M. (n=3)). Also, the EC50 on DOP receptor [2] and on hKOP receptor [5] was over 1000 µM in each case. Further, on DOP receptor [2] (BRET), the “Agonistic activity at the DOP receptor, in words” value is reported as “most active enantiomer at the DOP receptor”. Moreover, the “Agonistic activity at the MOP receptor, in words” value on MOP receptor [4] is listed as “Neither the racemic nor the MCKK-17 stereoisomers displayed significant activity”.
Consider `O=C(CN1CCCC1C(=O)Nc1nccs1)Nc1cccc(F)c1` (centres unmarked) [MCKK-17S, 1-(2-(3-fluorophenylamino)-2-oxoethyl)-N-(thiazol-2-yl)pyrrolidine-2-carboxamide], for which the Ki at MOP receptor [1] (Ki MOP, means ± S.E.M. (n=3)) is over 10000 µM; at DOP receptor [3] (Ki DOP, means ± S.E.M. (n=3)) it was over 10000 µM; on hKOP receptor [7], 120 µM. Besides, the “Agonistic activity at the DOP receptor, in words” value on DOP receptor [2] (BRET) is “did not significantly activate the DOP receptor”. Besides, the EC50 is over 1000 µM at DOP receptor [2] (read-out: Potency for G protein activation at the DOP receptor, BRET) and 120 ± 47 µM at hKOP receptor [5]. In addition, on hKOP receptor [6], the “Agonistic activity (GαoB activation) at hKOP receptor, in words” value was “full agonism relative to EKC”. Further, the “Agonistic activity at the MOP receptor, in words” value on MOP receptor [4] is recorded as “Neither the racemic nor the MCKK-17 stereoisomers displayed significant activity”.
`CC[C@]12CCN(CC3CC3)[C@H](C(=O)c3ccc(O)cc31)[C@@H]2C` [EKC, ethylketocyclazocine, reference compound]: the Ki at MOP receptor [1] (Ki at the MOP receptor, reference ligand) was 0.17 ± 0.1 µM; on DOP receptor [3] (Ki at the DOP receptor, reference ligand), 0.25 ± 0.031 µM.
`O=C(CN1CCCC1C(=O)Nc1nccs1)Nc1cccc(F)c1` (racemic) [MCKK-17, 1-(2-(3-fluorophenylamino)-2-oxoethyl)-N-(thiazol-2-yl)pyrrolidine-2-carboxamide]: the EC50 was over 1000 µM at DOP receptor [2] and 160 ± 38 µM on hKOP receptor [5]. In addition, on MOP receptor [4], the “Agonistic activity at the MOP receptor, in words” value is given as “Neither the racemic nor the MCKK-17 stereoisomers displayed significant activity”. In addition, the “Inhibition of 3H-diprenorphine binding (primary testing)” value on hKOP receptor [7] (100 µM compound, 3H-diprenorphine 0.3 nM) is “partially but significantly inhibited”.

The values above are taken from PMC3702663 (Journal of chemical information and modeling, 2013).
